One data set has as its system Streptococcus pneumoniae. The data set can be described thus: Antimicrobial activity against sStreptococcus pneumoniae after 16 to 18 hrs by agar dilution method. In kind it is functional. For orientation: In agar dilution the substance is mixed into plates at graded concentrations.
Data set [1] has as its system Staphylococcus aureus. The data set can be described thus: Antimicrobial activity against Staphylococcus aureus ATCC 29213 after 16 to 18 hrs by agar dilution method. In kind it is functional.
The subject of data set [2] is Staphylococcus aureus. The data set can be described thus: Antimicrobial activity against methicillin-resistant Staphylococcus aureus after 16 to 18 hrs by agar dilution method. In kind it is functional.
For data set [3], the system named is Staphylococcus aureus. The data set can be described thus: Antimicrobial activity against methicillin-susceptible Staphylococcus aureus after 16 to 18 hrs by agar dilution method. In kind it is functional.
For the next data set, the system named is Enterococcus faecalis. The data set can be described thus: Antimicrobial activity against Enterococcus faecalis after 16 to 18 hrs by agar dilution method. In kind it is functional.
Data set [4] is described as follows: AUC (0 to infinity) in Sprague-Dawley rat at 50 mg/kg, po. In kind it is ADME, organism-based, Plasma. On the set-up: time infinity, dose 50 mg/kg, route oral. The following applies: Sprague-Dawley, plasma. The gist of the method:
(§1)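 Single dose given orally (10 or 50 mg/kg) or intravenously (10 mg/kg). Serial 300 µL blood samples were taken from the retrobulbar vein. Plasma was quantified by LC-MS. Parameters came from mean plasma concentration by non-compartmental analysis. F is absolute oral bioavailability, assuming linear pharmacokinetics.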

A short description of data set [5]: AUC (0 to infinity) in Sprague-Dawley rat at 10 mg/kg, po. In kind it is ADME, organism-based, Plasma. On the set-up: time infinity, dose 10 mg/kg, route oral. The following applies: Sprague-Dawley, plasma. The gist of the method: as §1
In data set [6] the test system is Staphylococcus aureus. The data set is described as follows: Antimicrobial activity against methicillin-resistant Staphylococcus aureus 05-2 infected in po dosed KunMing SPF mouse. In kind it is functional. In short, it runs like this:
(§2)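 Mice given a lethal systemic infection by intraperitoneal injection of the MLD inoculum of MRSA 05-2. Compound dosed orally or by i.v. injection in 0.9% NaCl immediately and 4 h post-infection. ED50 (dose curing 50% of infected mice) calculated by the Bliss method on day 7 post-infection, with 95% confidence ranges.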

Data set [7] is described as follows: Tmax in Sprague-Dawley rat at 50 mg/kg, po. In kind it is ADME, organism-based. On the set-up: dose 50 mg/kg, route oral. As to conditions: in vivo. In short, it runs like this:
as §1

A short description of data set [8]: Elimination half life in Sprague-Dawley rat at 10 mg/kg, po. In kind it is ADME, organism-based. More on the design: dose 10 mg/kg, route oral. As to conditions: in vivo, read-out: beta t1/2 (converted). The gist of the method: as §1
Data set [9] can be described thus: Elimination half life in Sprague-Dawley rat at 10 mg/kg, iv. As to conditions: in vivo, read-out: beta t1/2 (converted). On the set-up: dose 10 mg/kg, route intravenous. In kind it is ADME, organism-based. The gist of the method:
as §1

Data set [10] in a line: Cmax in Sprague-Dawley rat at 10 mg/kg, po. In kind it is ADME, organism-based. The following applies: in vivo. More on the design: dose 10 mg/kg, route oral. In short, it runs like this:
as §1

Data set [11] is described as follows: AUC (0 to infinity) in Sprague-Dawley rat at 10 mg/kg, iv. In kind it is ADME, organism-based. More on the design: time infinity, dose 10 mg/kg, route intravenous. As to conditions: plasma. The gist of the method: as §1
The nature of data set [12]: Tmax in Sprague-Dawley rat at 10 mg/kg, po. In kind it is ADME, organism-based. More on the design: dose 10 mg/kg, route oral. As to conditions: in vivo. In short, it runs like this: as §1
A short description of data set [13]: Oral bioavailability in Sprague-Dawley rat at 10 mg/kg. In kind it is ADME, organism-based. As to conditions: in vivo. The gist of the method:
as §1

Data set [14] can be described thus: Cmax in Sprague-Dawley rat at 50 mg/kg, po. In kind it is ADME, organism-based. More on the design: dose 50 mg/kg, route oral. As to conditions: in vivo. In short, it runs like this:
as §1

Data set [15] in a line: Clearance in Sprague-Dawley rat at 10 mg/kg, iv. In kind it is ADME, organism-based. On the set-up: dose 10 mg/kg, route intravenous. As to conditions: in vivo. In short, it runs like this: as §1
In data set [16] the test system is Staphylococcus aureus. The data set is described as follows: Antimicrobial activity against methicillin-resistant Staphylococcus aureus 05-2 infected in iv dosed KunMing SPF mouse. In kind it is functional. In short, it runs like this: as §2
The nature of data set [17]: Elimination half life in Sprague-Dawley rat at 50 mg/kg, po. In kind it is ADME, organism-based. On the set-up: dose 50 mg/kg, route oral. As to conditions: in vivo, read-out: beta t1/2 (converted). The gist of the method: as §1
A short description of data set [18]: Clearance in Sprague-Dawley rat at 50 mg/kg, po. In kind it is ADME, organism-based. More on the design: dose 50 mg/kg, route oral. The following applies: in vivo. The gist of the method:
as §1

The nature of data set [19]: Clearance in Sprague-Dawley rat at 10 mg/kg, po. In kind it is ADME, organism-based. On the set-up: dose 10 mg/kg, route oral. The following applies: in vivo. The gist of the method:
as §1

The structures appear in SMILES notation. ≈ marks a conversion by molar mass, not a printed value. A value given as a limit tells only on which side of the number the result lay.

With `O=Cc1cccc(CN2CCN(c3ccc(N4C[C@H](Cn5ccnn5)OC4=O)cc3F)CC2)c1`, the MIC with Streptococcus pneumoniae was 1 µg/mL (≈ 2.15 µM); against Staphylococcus aureus [1], 0.25 µg/mL (≈ 0.538 µM); in the data set on Staphylococcus aureus [2] it was 0.125 µg/mL (≈ 0.269 µM); against Staphylococcus aureus [3], 0.5 µg/mL (≈ 1.08 µM); with Enterococcus faecalis, 1 µg/mL (≈ 2.15 µM).

Turning to `O=C1O[C@@H](Cn2ccnn2)CN1c1ccc(N2CCN(Cc3ccncc3)CC2)c(F)c1`, the MIC in the data set with Streptococcus pneumoniae turned out to be 1 µg/mL (≈ 2.29 µM); in the data set on Staphylococcus aureus [1] it was 0.5 µg/mL (≈ 1.14 µM); in the data set on Staphylococcus aureus [2] it was 1 µg/mL (≈ 2.29 µM); against Staphylococcus aureus [3] it was 0.5 µg/mL (≈ 1.14 µM); against Enterococcus faecalis, 2 µg/mL (≈ 4.57 µM).

Regarding `O=C1O[C@@H](Cn2ccnn2)CN1c1ccc(N2CCN(Cc3ccccc3[N+](=O)[O-])CC2)c(F)c1`, the MIC in the data set with Streptococcus pneumoniae is 1 µg/mL (≈ 2.08 µM); in the data set with Staphylococcus aureus [1] it was 0.125 µg/mL (≈ 0.26 µM); in the data set with Staphylococcus aureus [2] it was 1 µg/mL (≈ 2.08 µM); with Staphylococcus aureus [3] it was 0.125 µg/mL (≈ 0.26 µM); against Enterococcus faecalis, > 2 µg/mL.

For `Nc1ccccc1CN1CCN(c2ccc(N3C[C@H](Cn4ccnn4)OC3=O)cc2F)CC1`, the minimal inhibitory concentration (MIC) in the data set on Streptococcus pneumoniae came out at 0.5 µg/mL (≈ 1.11 µM); against Staphylococcus aureus [1], 0.125 µg/mL (≈ 0.277 µM); in the data set with Staphylococcus aureus [2] it was 0.5 µg/mL (≈ 1.11 µM); with Staphylococcus aureus [3] it was 0.125 µg/mL (≈ 0.277 µM); against Enterococcus faecalis it was 1 µg/mL (≈ 2.21 µM).

Regarding `O=C1O[C@@H](Cn2ccnn2)CN1c1ccc(N2CCN(Cc3cccc([N+](=O)[O-])c3)CC2)c(F)c1`, the figures for the total exposure AUC(0-inf) in data set [4], in data set [5] and in data set [11] were 74500 ng·h/mL, 16100 ng·h/mL and 26200 ng·h/mL, respectively. For the same molecule, the MIC against Streptococcus pneumoniae was 0.5 µg/mL (≈ 1.04 µM); in the data set on Staphylococcus aureus [1], 0.03 µg/mL (≈ 0.0623 µM); against Staphylococcus aureus [2], 0.5 µg/mL (≈ 1.04 µM); against Staphylococcus aureus [3] it was 0.06 µg/mL (≈ 0.125 µM); in the data set with Enterococcus faecalis, 0.5 µg/mL (≈ 1.04 µM). Besides, the ED50 came to 7.87 mg/kg with Staphylococcus aureus [6] and 11.2 mg/kg with Staphylococcus aureus [16]. Moreover, the values for the Tmax in data set [7] and in data set [12] were 2.3 h and 1.4 h, respectively. The half-life is 142 min in data set [8], 177 min in data set [9] and 320 min in [17]. The Cmax in data set [10] was 3240 ng/mL; in data set [14] it was 10800 ng/mL. In data set [13], this molecule returned a bioavailability of 61.5%. Besides, the clearance in [15] was 6.98 mL/min/kg. Moreover, the apparent clearance CL/F in data set [18] is 11.3 mL/min/kg; in data set [19], 11.7 mL/min/kg.

`Nc1ccc(CN2CCN(c3ccc(N4C[C@H](Cn5ccnn5)OC4=O)cc3F)CC2)cc1`: the AUC(0-inf) in data set [4] was 18100 ng·h/mL; in [5] it was 3100 ng·h/mL; in data set [11], 7080 ng·h/mL. Also, the MIC against Streptococcus pneumoniae stood at 0.5 µg/mL (≈ 1.11 µM); in the data set on Staphylococcus aureus [1], 0.125 µg/mL (≈ 0.277 µM); against Staphylococcus aureus [2], 0.5 µg/mL (≈ 1.11 µM); with Staphylococcus aureus [3] it was 0.06 µg/mL (≈ 0.133 µM); against Enterococcus faecalis, 0.25 µg/mL (≈ 0.554 µM). The ED50 was found to be 14.5 mg/kg in the data set with Staphylococcus aureus [6] and 6.73 mg/kg in the data set with Staphylococcus aureus [16]. In addition, the Tmax in data set [7] came to 1 h; in [12], 0.75 h. Besides, the half-life in data set [8] is 204 min; in data set [9] it was 211 min; in [17], 280 min. In addition, the values for the Cmax in data set [10] and in data set [14] were 1200 ng/mL and 2320 ng/mL, respectively. This molecule also showed a bioavailability in data set [13] of 43.8%. This molecule displayed a clearance in data set [15] of 23.9 mL/min/kg. Moreover, the CL/F in [18] turned out to be 49 mL/min/kg; in data set [19] it was 54.4 mL/min/kg.

With `O=C1O[C@@H](Cn2ccnn2)CN1c1ccc(N2CCN(Cc3ccccn3)CC2)c(F)c1`, the MIC is 0.5 µg/mL (≈ 1.14 µM) against Streptococcus pneumoniae; 0.125 µg/mL (≈ 0.286 µM) in the data set on Staphylococcus aureus [1]; 0.5 µg/mL (≈ 1.14 µM) against Staphylococcus aureus [2]; 0.125 µg/mL (≈ 0.286 µM) in the data set on Staphylococcus aureus [3]; 0.5 µg/mL (≈ 1.14 µM) against Enterococcus faecalis.

In the case of `O=C1O[C@@H](Cn2ccnn2)CN1c1ccc(N2CCN(Cc3ccc([N+](=O)[O-])cc3)CC2)c(F)c1`, the MIC against Streptococcus pneumoniae was 4 µg/mL (≈ 8.31 µM); with Staphylococcus aureus [1], 0.5 µg/mL (≈ 1.04 µM); in the data set with Staphylococcus aureus [2] it was > 8 µg/mL; against Staphylococcus aureus [3] it was 0.5 µg/mL (≈ 1.04 µM); in the data set on Enterococcus faecalis, 8 µg/mL (≈ 16.6 µM).

For `O=C1O[C@@H](Cn2ccnn2)CN1c1ccc(N2CCN(Cc3ccc(Br)s3)CC2)c(F)c1`, the MIC worked out at 0.5 µg/mL (≈ 0.959 µM) in the data set on Streptococcus pneumoniae; 0.06 µg/mL (≈ 0.115 µM) in the data set on Staphylococcus aureus [1]; 0.5 µg/mL (≈ 0.959 µM) against Staphylococcus aureus [2]; 0.06 µg/mL (≈ 0.115 µM) against Staphylococcus aureus [3]; 1 µg/mL (≈ 1.92 µM) with Enterococcus faecalis.

For `Cc1ccc(CN2CCN(c3ccc(N4C[C@H](Cn5ccnn5)OC4=O)cc3F)CC2)s1`, the MIC was 2 µg/mL (≈ 4.38 µM) against Streptococcus pneumoniae; 0.125 µg/mL (≈ 0.274 µM) with Staphylococcus aureus [1]; 4 µg/mL (≈ 8.76 µM) in the data set with Staphylococcus aureus [2]; 0.06 µg/mL (≈ 0.131 µM) in the data set on Staphylococcus aureus [3]; 4 µg/mL (≈ 8.76 µM) in the data set on Enterococcus faecalis.

For the molecule `O=C1O[C@@H](Cn2ccnn2)CN1c1ccc(N2CCN(Cc3ccc(Cl)o3)CC2)c(F)c1`, the MIC with Streptococcus pneumoniae was 1 µg/mL (≈ 2.17 µM); against Staphylococcus aureus [1], 0.125 µg/mL (≈ 0.271 µM); with Staphylococcus aureus [2] it was 1 µg/mL (≈ 2.17 µM); in the data set with Staphylococcus aureus [3], 0.125 µg/mL (≈ 0.271 µM); in the data set with Enterococcus faecalis, 2 µg/mL (≈ 4.34 µM).

What is called MIC is the least concentration at which growth counts as inhibited. Lower therefore signals greater potency. The term AUC(0-inf) denotes the area under the concentration-time curve extrapolated to infinity. In general, ED50 refers to the dose that gives a 50% effect, or the effect in half of the subjects. By Tmax is commonly meant the time at which the peak concentration occurs. As a reminder, the Cmax is the highest concentration seen after dosing. What is called bioavailability is the share of a dose that reaches the circulation, judged against a reference dose that is usually intravenous. A low value points to poor availability. As a reminder, the clearance is the volume of plasma or blood freed of the substance per unit of time. One may read the CL/F as clearance divided by bioavailability, as obtained after extravascular dosing.

Values taken from ChEMBL document CHEMBL1151774, “Synthesis and biological evaluation of new N-linked 5-triazolylmethyl oxazolidinones” (Eur J Med Chem, 2008).
